{"source": "PubChem BioAssay", "note": "The other results are listed elsewhere or left out. The source made the active and inactive calls.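 How the source made its calls, unless noted: active means activation above the solvent-only control well mean plus 3 SD, set per plate batch (cut at about 110% in these data); inactive means the rest.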"}
{"target": "Signal transducer and activator of transcription 3 (Homo sapiens) (UniProt P40763)", "assay": "enhancers of IL-6 STAT3 transcription – U3A cells, luciferase, luminescence, counter-screen for STAT1 activator project, confirmation (AID 1316);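 further: 0% = no luminescence and 100% = median IL-6 plus DMSO wells; higher means more STAT3 reporter activation so hits are non-selective activators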", "settings": "U3A cells STAT3-luciferase reporter, IL-6, luminescence; at 5.7 µM; active compounds read high; 100 = IL-6 alone, no compound effect; cells lack STAT1"}
{"smiles": "Cc1cccc(N=Nc2c(O)[nH]c3ccc(F)cc23)c1", "activation (% of control)": "109% (inactive)"}
{"smiles": "COc1ccc(-n2ncc3c(N4CCCc5ccccc54)ncnc32)cc1", "activation (% of control)": "112% (active)"}
{"smiles": "COc1ccc(-n2nnnc2-c2nc3ccccc3s2)cc1", "activation (% of control)": "111% (active)"}
{"smiles": "COc1ccc2oc(-c3cccc(NC(=O)CSc4ccc(Cl)cc4)c3)nc2c1", "activation (% of control)": "100% (inactive)"}
{"smiles": "COc1ccc(-c2csc(Cc3nc(O)cs3)n2)cc1", "activation (% of control)": "124% (active)"}
{"smiles": "Cc1cc2nc(SCCN3CCOCC3)[nH]c2cc1C", "activation (% of control)": "121% (active)"}
{"smiles": "CCc1ccc(NC2Nc3cc(C)nn3S2)cc1", "note": "(stereo not drawn)", "activation (% of control)": "126% (active)"}
{"smiles": "Cc1ccccc1Nc1nc(N)nc(CSc2ccccc2)n1", "activation (% of control)": "127% (active)"}
{"smiles": "OCCCN1c2ccccc2Nc2nnc(-c3ccccc3)cc21", "activation (% of control)": "102% (inactive)"}
{"smiles": "Nc1ncc(-c2cc3ccccc3oc2=O)s1", "activation (% of control)": "110% (inactive)"}
{"smiles": "Cc1cc(C)c2nc(NC(=O)C3CCCO3)sc2c1", "note": "(stereo not drawn)", "activation (% of control)": "195% (active)"}
{"smiles": "COc1ccc2nc(SCc3ccccc3)nc(C)c2c1", "activation (% of control)": "107% (inactive)"}
{"smiles": "Clc1ccc(Nc2nc(-c3cccs3)cs2)nc1", "activation (% of control)": "133% (active)"}
{"smiles": "COc1ccc(CS(=O)/C(Cl)=C(/Cl)C(=O)Nc2ccc(OC)nc2)cc1", "note": "(stereo not drawn)", "activation (% of control)": "105% (inactive)"}
{"smiles": "c1cnc(Nc2nc(-c3ccc4ccccc4c3)cs2)nc1", "activation (% of control)": "105% (inactive)"}
{"smiles": "O=C(Nc1ccc(-c2nnc(-c3ccccc3)o2)cc1)C1CCCO1", "note": "(stereo not drawn)", "activation (% of control)": "123% (active)"}
{"smiles": "CC(=O)c1sc(NC(=O)c2ccc(C)cc2)nc1C", "activation (% of control)": "94.7% (inactive)"}
{"smiles": "Cc1cccc(NC(=O)Nc2ccc3c(c2)OCO3)n1", "activation (% of control)": "121% (active)"}
{"smiles": "COc1ccc(/C=N/Nc2nc3ccccc3o2)cc1OC", "activation (% of control)": "108% (inactive)"}
{"smiles": "Cc1cc(Cl)ccc1OCc1nc(-c2ccncc2)no1", "activation (% of control)": "106% (inactive)"}
{"smiles": "O=C(Nc1ccc(Cl)cn1)c1cnn2cccnc12", "activation (% of control)": "111% (active)"}
{"smiles": "CN1C(=O)/C(=C/C=C2\\SCCN2C)OC1=S", "activation (% of control)": "118% (active)"}
{"smiles": "CC(C)c1ccc(NC(=O)NC2CCCCC2)cc1", "activation (% of control)": "129% (active)"}
{"smiles": "COc1ccc2nc(NC(=O)c3ccc(Br)s3)sc2c1", "activation (% of control)": "99.8% (inactive)"}
{"smiles": "CCNc1nc(-c2cc3ccccc3o2)cs1", "activation (% of control)": "103% (inactive)"}
{"smiles": "Cc1noc(C)c1/C=N/Nc1ccc2ccccc2n1", "activation (% of control)": "149% (active)"}
{"smiles": "CCn1c(/C=C/c2ccc([N+](=O)[O-])o2)nc2ccccc2c1=O", "activation (% of control)": "102% (inactive)"}
{"smiles": "CCOc1ccc2nc(C(=O)N3CCCC(C)C3)sc2c1", "note": "(stereo not drawn)", "activation (% of control)": "97.8% (inactive)"}
{"smiles": "Cc1cccc(-c2noc(-c3ccc(F)cc3)n2)c1", "activation (% of control)": "119% (active)"}
{"smiles": "CCC(=O)NC(=Nc1nc2ccccc2s1)NC(=O)CC", "activation (% of control)": "112% (active)"}
{"smiles": "CC(=O)Nc1cccc(-c2csc(Nc3cccc(C)n3)n2)c1", "activation (% of control)": "106% (inactive)"}
{"smiles": "NC(=O)Cc1ccc2sc(-c3ccccc3)nc2c1", "activation (% of control)": "108% (inactive)"}
{"smiles": "O=C(Nc1ccc2c(c1)CCC2)c1ccc(Br)s1", "activation (% of control)": "114% (active)"}
{"smiles": "Cc1ccc(NC(=O)c2csc3c2CCCC3)cc1", "activation (% of control)": "111% (active)"}
{"smiles": "CN(C)c1ccnc2sc(C(=O)c3ccccc3)c(N)c12", "activation (% of control)": "109% (inactive)"}
{"smiles": "COc1ccc(NC(=O)/C(Cl)=C(/Cl)S(=O)Cc2ccc(C)cc2)cn1", "note": "(stereo not drawn)", "activation (% of control)": "103% (inactive)"}
{"smiles": "O=C(Nc1ccc2oc(-c3ccccc3F)nc2c1)c1ccco1", "activation (% of control)": "104% (inactive)"}
{"smiles": "c1ccc(Nc2nc(-c3ccncc3)cs2)nc1", "activation (% of control)": "126% (active)"}
{"smiles": "O=C(c1cc(-c2cccs2)on1)N1CCCCC1", "activation (% of control)": "105% (inactive)"}
{"smiles": "COc1ccccc1-c1cc(C(=O)N2CCCCC2)no1", "activation (% of control)": "116% (active)"}
{"target": "Oxysterols receptor LXR-beta (Homo sapiens) (UniProt P55055)", "sequence (P55055 whole entry, looked up, the tested form may be a part)": "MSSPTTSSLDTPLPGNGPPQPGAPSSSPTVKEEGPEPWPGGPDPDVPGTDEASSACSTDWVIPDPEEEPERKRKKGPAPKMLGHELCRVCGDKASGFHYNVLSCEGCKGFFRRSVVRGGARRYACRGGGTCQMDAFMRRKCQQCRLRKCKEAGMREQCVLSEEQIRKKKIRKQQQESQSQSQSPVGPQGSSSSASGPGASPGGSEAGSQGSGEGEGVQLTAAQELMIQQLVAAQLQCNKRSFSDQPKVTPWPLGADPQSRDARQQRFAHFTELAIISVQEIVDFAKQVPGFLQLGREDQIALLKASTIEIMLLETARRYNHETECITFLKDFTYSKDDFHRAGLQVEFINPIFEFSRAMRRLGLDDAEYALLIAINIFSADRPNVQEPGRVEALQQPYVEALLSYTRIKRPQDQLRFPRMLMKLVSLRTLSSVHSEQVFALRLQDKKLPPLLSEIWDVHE", "assay": "nonspecific reporter activation via LXR – cell-based, luminescence, HEK293, H. contortus campaign, counter-screen for hcDAF-12 agonist project, confirmation (AID 743027;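 active means mean percent activation of the reporter above a cutoff set as the average over tested compounds plus their standard deviation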)", "settings": "HEK293 Gal4-LXR tk-luc reporter, 24 h, at 6.8 µM, active compounds read high, normalized: DMSO 0%, positive control 100%", "how_it_was_run": "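Assay system: HEK293 Gal4-LXR luciferase reporter cells | Measure: % activation relative to DMSO and positive-control wells | Benchmarks: DMSO-only wells as low, positive-control wells as high | Timing: 24 h compound exposure at 37 °C, 5% CO2 | Detection: Luciferase luminescence read with One-Glo reagent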"}
{"smiles": "COc1ccc(-n2nnnc2-c2nc3ccccc3s2)cc1", "activation": "1.88% (inactive)"}
{"smiles": "COc1ccc(-c2csc(Cc3nc(O)cs3)n2)cc1", "activation": "1.22% (inactive)"}
{"smiles": "Cc1ccccc1Nc1nc(N)nc(CSc2ccccc2)n1", "activation": "1.61% (inactive)"}
{"smiles": "Cc1cc(C)c2nc(NC(=O)C3CCCO3)sc2c1", "note": "(stereo not drawn)", "activation": "1.55% (inactive)"}
{"smiles": "COc1ccc2nc(SCc3ccccc3)nc(C)c2c1", "activation": "1.78% (inactive)"}
{"smiles": "Clc1ccc(Nc2nc(-c3cccs3)cs2)nc1", "activation": "2.13% (inactive)"}
{"smiles": "Cc1cccc(NC(=O)Nc2ccc3c(c2)OCO3)n1", "activation": "0.92% (inactive)"}
{"smiles": "CCNc1nc(-c2cc3ccccc3o2)cs1", "activation": "2.08% (inactive)"}
{"smiles": "Cc1noc(C)c1/C=N/Nc1ccc2ccccc2n1", "activation": "1.54% (inactive)"}
{"smiles": "CCOc1ccc2nc(C(=O)N3CCCC(C)C3)sc2c1", "note": "(stereo not drawn)", "activation": "1.14% (inactive)"}
{"smiles": "CC(=O)Nc1cccc(-c2csc(Nc3cccc(C)n3)n2)c1", "activation": "1.08% (inactive)"}
{"smiles": "O=C(Nc1ccc2c(c1)CCC2)c1ccc(Br)s1", "activation": "2.03% (inactive)"}
{"smiles": "Cc1ccc(NC(=O)c2csc3c2CCCC3)cc1", "activation": "1.06% (inactive)"}
{"smiles": "c1ccc(Nc2nc(-c3ccncc3)cs2)nc1", "activation": "1.73% (inactive)"}
{"test_system": "Nuclear hormone receptor DAF-12 (Haemonchus contortus)", "assay": "hcDAF-12 luciferase reporter activation, retest – cell-based, luminescence, HEK293, lit1-tk-luc, triplicate, confirmation (AID 743032;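 active means mean activation across triplicate tests above the threshold derived from the earlier primary screen, cut at about 5.5% in these data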;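 further: 0% = DMSO only wells and 100% = 3 µM Δ7-dafachronic acid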)", "settings": "HEK293 hcDAF-12 lit1-tk-luc reporter, at 6.8 µM, active compounds read high, % of Δ7-dafachronic acid response"}
{"smiles": "COc1ccc(-n2nnnc2-c2nc3ccccc3s2)cc1", "activation": "12.8% (active)"}
{"smiles": "COc1ccc(-c2csc(Cc3nc(O)cs3)n2)cc1", "activation": "7.02% (active)"}
{"smiles": "Cc1ccccc1Nc1nc(N)nc(CSc2ccccc2)n1", "activation": "8.23% (active)"}
{"smiles": "Cc1cc(C)c2nc(NC(=O)C3CCCO3)sc2c1", "note": "(stereo not drawn)", "activation": "6.1% (active)"}
{"smiles": "COc1ccc2nc(SCc3ccccc3)nc(C)c2c1", "activation": "5.65% (active)"}
{"smiles": "Clc1ccc(Nc2nc(-c3cccs3)cs2)nc1", "activation": "13.6% (active)"}
{"smiles": "Cc1cccc(NC(=O)Nc2ccc3c(c2)OCO3)n1", "activation": "4.11% (inactive)"}
{"smiles": "CCNc1nc(-c2cc3ccccc3o2)cs1", "activation": "8.18% (active)"}
{"smiles": "Cc1noc(C)c1/C=N/Nc1ccc2ccccc2n1", "activation": "15.2% (active)"}
{"smiles": "CCOc1ccc2nc(C(=O)N3CCCC(C)C3)sc2c1", "note": "(stereo not drawn)", "activation": "4.22% (inactive)"}
{"smiles": "CC(=O)Nc1cccc(-c2csc(Nc3cccc(C)n3)n2)c1", "activation": "3.26% (inactive)"}
{"smiles": "O=C(Nc1ccc2c(c1)CCC2)c1ccc(Br)s1", "activation": "7.91% (active)"}
{"smiles": "Cc1ccc(NC(=O)c2csc3c2CCCC3)cc1", "activation": "6.25% (active)"}
{"smiles": "c1ccc(Nc2nc(-c3ccncc3)cs2)nc1", "activation": "8.34% (active)"}
